High-throughput results (PubChem)
HCV NS3 hel inh: inhibitors of Hepatitis C virus NS3 helicase; NS3 helicase DNA unwinding, Cy5 molecular beacon fluorescence; inhibition, % at 10.9 µM; 290,000 tested, 0.56% active; AID 1800;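 active = inhibition above the mean of all tested compounds plus 3 SD, set per campaign, cut at about 35% in these data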;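 note: 0% = DMSO wells and 100% = thioflavine S control wells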
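System: HCV NS3 helicase fragment; control set: DMSO and thioflavine S; technique: Cy5 fluorescence at 0 and 60 min, beacon hairpin quenching; reagent: beacon DNA duplex substrate plus ATP; replicates: singlicate; schedule: 1 h reaction at 25 °C, ATP-initiated; medium: MOPS buffer pH 6.5 with MgCl2, DTT, Tween20, BSA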
HCV core dimer: blocks dimerization of HCV core protein. 300,000 tested, 0.33% active. inhibition, % at 5 µM. TR-FRET GST/Flag-core106 dimerization, 1536-well;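 active = inhibition above the mean of all tested compounds plus 3 SD, set per screening campaign, cut at about 45% in these data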
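Assay system: Tagged HCV core106 pair (GST and Flag) | Buffer or medium: KF-containing HEPES buffer, pH 7.45, DTT, CHAPS, BSA | Also added: Eu donor and XL665 acceptor anti-tag antibodies | Dosing: One concentration, 5 µM, in 0.5% DMSO | Timing: 4 h at 22.5 °C | Technique: TR-FRET 671 and 617 nm emission | Repeats: Singlicate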
HSP90 inh: HSP90 refolding inhibition in rabbit reticulocyte lysate; luciferase refolding luminescence, 3 h; inhibition, % at 5.6 µM; 290,000 tested, 0.91% active;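 active = inhibition above the screen-wide mean plus 3 SD, computed separately per campaign, cut at about 16% in these data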;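 note: 0% = DMSO wells and 100% = 60 µM geldanamycin wells; inhibitors lower the luminescence because luciferase stays unfolded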
FID counter: fluorescent intercalator displacement, NS3 helicase counter-screen; DNA fluorescent intercalator displacement, fluorescence; inhibition, % at 7.9 µM; 290,000 tested, 0.17% active; AID 1845; in the data active = inhibition above about 37%;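 note: 0% = vehicle and 100% = reference compound; higher means more ethidium bromide displaced from hairpin DNA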
HSF1 inhib: HSF1 inhibition. 300,000 tested, 0.77% active. activity change, negative = inhibition, % at 7.5 µM (by protocol). NIH3T3-HGL HSE-luciferase, MG132-induced, luminescence 8 h; stronger effect = lower value;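 active = more than half of replicate wells show activity change below -50%, luminescence cut by over half; inconclusive = some wells, but at most half, below -50%; inactive = no replicate well below -50%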;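 note: luciferase reports HSF-1 transcriptional activity via heat shock element; 0% = median of DMSO wells and -100% = zero luminescence signal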
HSF1 activator: increases HSF-1 driven luciferase reporter signal; NIH3T3-HGL HSF-1 luciferase reporter, MG132, 8 h; 100% = twice DMSO control signal; activation, % at 9 µM; 300,000 tested, 1.7% active; AID 504408;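 active = mean replicate activation of at least 50% with a set share of replicates each reaching 50%; inconclusive = only one of those two conditions met; inactive = mean below 50% and too few replicates reaching it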;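 note: 0% = median of the neutral control wells and 100% = twice that signal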
Active calls of the source: *; ? = inconclusive; · = not tested or not shown. This is a sample that favours compounds with a hit; in the whole collection about 3.9% have one here.

SMILES	HCV NS3 hel inh	HCV core dimer	HSP90 inh	FID counter	HSF1 inhib	HSF1 activator
CCN(CC)P(=O)(NC(=O)c1cccn1C)N(CC)CC	0	2	2	-4	-84*	-89
O=C1C2CCCN2C(c2ccc(Cl)c(Cl)c2)N1c1ccccn1 (configuration not stated)	4	3	0	-2	-2	0
CCN(CC)CCN/N=C(\C)c1c(O)[nH]c(=O)[nH]c1=O	4	-1	-3	0	-5	-2
OC(CN1CCC(c2c[nH]c3ccccc23)CC1)C(F)(F)F (configuration not stated)	-2	8	-3	-5	-1	5
O=c1[nH]c(=O)n(Cc2ccco2)c(O)c1/C=N/N1CCCCC1	5	-1	3	-11	-1	-6
CC1=CC2OC3CC4OC(=O)C=CC=CC(=O)OCCC(C)C(O)C(=O)OCC2(CC1O)C4(C)C31CO1 (configuration not stated)	·	·	·	·	92*	92*
CCOc1cc(C2NCc3ccccc3-n3cccc32)ccc1OC (configuration not stated)	-24	-1	-3	10	-2	4
CCCCn1c(NC(=O)c2ccco2)c(C(=O)OCC)c2nc3ccccc3nc21	23	-3	8	-14	58	71*
COc1cc(C2NCc3ccccc3-n3cccc32)ccc1O (configuration not stated)	-6	-5	-2	8	16	54*
S=C1CN=C(c2ccccc2)c2cc(Cl)ccc2N1	0	-2	1	-10	32	65*
CCc1ccc(N2C(=O)NC(=O)/C(=C/c3cccn3CCOc3ccc(C(C)CC)cc3)C2=O)cc1 (configuration not stated)	12	10	29*	-4	-27	-34
COc1ccc(/C=C2/C(=O)N(Cc3ccco3)C(=O)N(C(C)C)C2=O)cc1	20	0	2	-31	-13	0
Cn1c(O)c(Cc2ccc(OCc3ccccc3)cc2)c(=O)n(C)c1=O	-6	1	-6	-9	10	9
C=CCn1c(O)c(C(CC)=NCc2ccco2)c(=O)[nH]c1=O	0	8	-5	-9	21	66*
O=C(Cn1ncc2c3ccccc3n(Cc3cccc(Cl)c3)c2c1=O)N1CCC2(CC1)OCCO2	7	33	5	-34	7	41
Cc1cc(=O)oc2c(C)c(OCC(=O)N3CCN(Cc4ccccc4)CC3)ccc12	-5	8	-5	-26	1	15
CCn1c(P(C)(=O)O)nc2cc(NC(=O)c3ccccc3F)ccc21	3	-21	-6	9	1	-8
C=C1C(=O)O[C@@H]2C[C@@H](C)[C@@H]3C=CC(=O)[C@@]3(C)[C@@H](O)[C@H]12	·	4	·	·	-92*	-93
C[n+]1ccc(-c2cc[n+](C)cc2)cc1	·	6	·	·	·	·
CCN(CC)c1ccc(/C=C/[N+](=O)[O-])cc1	-6	0	7	6	34	?
CCCC12CN3CCN(CC(C3)/C1=N\NC(=O)c1ccncc1)C2	-2	-3	-2	-6	2	3
CN1CC(C(=O)c2ccc(F)cc2)C(c2c(F)cccc2Cl)C1 (configuration not stated)	-2	-5	5	7	38	82*
C[N+](C)(N)CCOC(=O)C(O)(c1ccccc1)C1CCCCC1 (configuration not stated)	·	-2	·	·	-7	-14
Cn1c2ccccc2c2cnn(CC(=O)N3CCC4(CC3)OCCO4)c(=O)c21	-3	-3	2	-15	-56*	-64
Cc1ccc(N/N=C/c2c(O)n(-c3ccccc3)c(=O)[nH]c2=O)cc1	6	-2	24*	1	10	12
Cc1cc(N=Nc2ccccc2C)ccc1N	·	-8	·	·	17	17
C[N+]1(CC2COC(c3ccco3)O2)CCCCC1 (configuration not stated)	10	0	0	-1	-66*	-75
COc1nc2ccccc2nc1N1CCN(C)CC1	-4	·	-3	4	1	-15
Cc1cc(C)cc(N2C(=O)NC(=O)/C(=C\c3cccn3-c3ccccc3)C2=O)c1	24	0	-2	-30	2	18
